Measurements from ChEMBL document CHEMBL2176871, “Development of ligands at γ-aminobutyrric acid type A (GABAA) receptor subtype as new agents for pain relief” (Bioorg Med Chem, 2011).
The source made the active and inactive calls.

Assays:
Bos taurus = species on record: Bos taurus; assay: Displacement of [3H]Ro151788 from GABA(A)/BzR in bovine cerebral cortex membrane at 10 uM; type: cell membranes
Outline: (§1)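 Bovine cerebral cortex membranes in 50 mM Tris-citrate pH 7.4; [3H]flumazenil displacement. Compounds first tested at a fixed 10 µM; Ki determined only when inhibition exceeded 80%, using at least six concentrations. Five experiments run in triplicate; IC50 obtained by iterative curve fitting and converted to Ki with the Cheng–Prusoff equation.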

Mus musculus [1] = assay: Antihyperalgesic activity against streptozotocin-induced hyperalgesia in Swiss albino mouse […] assessed as licking latency time at 30 mg/kg, po after 60 mins by hot plate test (reference value: 9.7 +/- 0.8 secs); type: functional
Mus musculus [2] = assay: Antihyperalgesic activity Swiss albino mouse […] assessed as licking latency time at 30 mg/kg, po after 60 mins by hot plate test (reference value: 17.1 +/- 0.71 secs); type: functional
Outline: (§2)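 Hot plate at 52.5 ± 0.1 °C in non-diabetic male Swiss mice. Latency to licking of fore or hind paws was timed before dosing and every 15 min up to 60 min after oral dosing. Mice with pretest latencies below 12 s or above 18 s were excluded. Cut-off was 45 s.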

Mus musculus [3] = assay: Antihyperalgesic activity against streptozotocin-induced hyperalgesia in Swiss albino mouse […] assessed as licking latency time at 30 mg/kg, po after 45 mins by hot plate test (reference value: 9.7 +/- 0.8 secs); type: functional
Mus musculus [4] = assay: Antihyperalgesic activity Swiss albino mouse […] assessed as licking latency time at 30 mg/kg, po after 45 mins by hot plate test (reference value: 17.1 +/- 0.71 secs); type: functional; outline: as §2
Mus musculus [5] = assay: Antihyperalgesic activity against streptozotocin-induced hyperalgesia in Swiss albino mouse […] assessed as licking latency time at 30 mg/kg, po after 30 mins by hot plate test (reference value: 9.7 +/- 0.8 secs); type: functional
Mus musculus [6] = assay: Antihyperalgesic activity Swiss albino mouse […] assessed as licking latency time at 30 mg/kg, po after 30 mins by hot plate test (reference value: 17.1 +/- 0.71 secs); type: functional; outline: as §2
Mus musculus [7] = assay: Antihyperalgesic activity against streptozotocin-induced hyperalgesia in Swiss albino mouse […] assessed as licking latency time at 30 mg/kg, po after 15 mins by hot plate test (reference value: 9.7 +/- 0.8 secs); type: functional
Mus musculus [8] = assay: Antihyperalgesic activity Swiss albino mouse […] assessed as licking latency time at 30 mg/kg, po after 15 mins by hot plate test (reference value: 17.1 +/- 0.71 secs); type: functional; outline: as §2
Mus musculus [9] = assay: Anxiolytic-like activity in Swiss albino mouse at 30 mg/kg, po after 30 mins by light/dark box test; type: functional, organism-based; set-up: dose 30 mg/kg
Outline: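 Male Swiss mice tested in a two-compartment light/dark box. Transfers between compartments and time spent in the lit side recorded. Compound given po 30 min before testing, in 10 ml/kg; flumazenil given i.p. for antagonism; 8 mice per group.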

[10] = Displacement of [3H]Ro151788 from GABA(A)/BzR in bovine cerebral cortex membrane; type: cell membranes, Bos taurus; outline: as §1
Mus musculus [11] = assay: Analgesic activity in Swiss albino mouse abdominal constriction model assessed as decrease in number of acetic acid-induced writhing at 30 to 60 mg/kg, po after 30 mins; type: functional, organism-based; conditions: Abdomen
Outline: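 Male Swiss albino mice (23–30 g). Compounds given po in 1% CMC vehicle 30 min before the test. Acetic acid 0.6% injected i.p. at 10 ml/kg. Stretching movements were counted for 10 min, starting 5 min after the acetic acid injection. 8–15 mice per group.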

Mus musculus [12] = assay: Anticonvulsant activity in Swiss albino mouse […] assessed as protection against intraperitoneally administered pentylenetetrazol-induced seizures at 30 mg/kg, po after 30 mins; type: functional
Outline: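 Male Swiss albino mice. Compounds given po and PTZ 90 mg/kg injected 30 min later; PTZ was dissolved in 0.9% NaCl saline. Clonic generalized convulsions were recorded over 30 min. Each value is the mean of 10 mice. The methods give the PTZ route as s.c. and the table footnote gives it as ip.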

Rattus norvegicus [13] = assay: Antinociceptive activity in Sprague-Dawley rat mononeuropathy pain model assessed as increase in injured paw pressure at 30 mg/kg, po after 45 mins by paw pressure test relative to non-treated control; type: functional
Outline: (§3)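 Chronic constriction injury: loose ligatures placed on the common sciatic nerve under chloral hydrate; contralateral sham dissection. Tested 14 days after surgery. Paw pressure applied at 32 g/s; threshold taken as the force causing the first struggle; cut-off 250 g; pretest outliers (<40 g or >75 g) excluded. Oral dosing in 10 ml/kg; read at 15, 30 and 45 min; compared with a CMC-treated group.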

Rattus norvegicus [14] = assay: Antinociceptive activity in Sprague-Dawley rat mononeuropathy pain model assessed as increase in injured paw pressure at 30 mg/kg, po after 30 mins by paw pressure test relative to non-treated control; type: functional; outline: as §3
Rattus norvegicus [15] = assay: Antinociceptive activity in Sprague-Dawley rat mononeuropathy pain model assessed as increase in injured paw pressure at 30 mg/kg, po after 15 mins by paw pressure test relative to non-treated control; type: functional; outline: as §3
Rattus norvegicus [16] = assay: Toxicity in Sprague-Dawley rat mononeuropathy pain model assessed as effect on contralateral paw pressure at 30 mg/kg, po after 45 mins by paw pressure test; type: organism-based; set-up: dose 30 mg/kg, route oral; conditions: in vivo, 0.75 h
Outline: (§4)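 Same sciatic-ligation rat model, 14 days after surgery. Threshold measured on the non-operated contralateral hind paw by analgesimeter at 32 g/s; first-struggle endpoint; 250 g cut-off; pretest rats outside 40–75 g rejected. Compound given po in 10 ml/kg; readings at 15, 30 and 45 min.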

Rattus norvegicus [17] = assay: Toxicity in Sprague-Dawley rat mononeuropathy pain model assessed as effect on contralateral paw pressure at 30 mg/kg, po after 30 mins by paw pressure test; type: organism-based; set-up: dose 30 mg/kg, route oral; conditions: in vivo, 0.5 h; outline: as §4
Rattus norvegicus [18] = assay: Toxicity in Sprague-Dawley rat mononeuropathy pain model assessed as effect on contralateral paw pressure at 30 mg/kg, po after 15 mins by paw pressure test; type: organism-based; set-up: dose 30 mg/kg, route oral; conditions: in vivo, 0.25 h; outline: as §4

Cc1cnn2c1n[n+]([O-])c1ccc(NCc3ccccc3)cc12
inhibition (Bos taurus): > 80%
Time (Mus musculus [1]): 11.7 s
Time (Mus musculus [2]): 17.8 s
Time (Mus musculus [3]): 10.2 s
Time (Mus musculus [4]): 18.3 s
Time (Mus musculus [5]): 11.3 s
Time (Mus musculus [6]): 18.2 s
Time (Mus musculus [7]): 9.6 s
Time (Mus musculus [8]): 6.8 s
Activity (Mus musculus [9]): Active
Ki [10]: 2.58 nM
Activity (Mus musculus [11]): inactive
Activity (Mus musculus [12]): 10%
Activity (Rattus norvegicus [13]): 28.5 g
Activity (Rattus norvegicus [14]): 27 g
Activity (Rattus norvegicus [15]): 27.4 g
Activity (Rattus norvegicus [16]): 62.5 g
Activity (Rattus norvegicus [17]): 63.2 g
Activity (Rattus norvegicus [18]): 61.5 g
